This is an account of results in ChEMBL document CHEMBL3244424, “Potential anticancer agents. 17. Analogues of methotrexate with a tripeptide side chain” (J Med Chem, 1978).

A word on the ILS: it is the gain in survival time of treated over control animals, in per cent. By LD50 is commonly meant the dose expected to kill half of the subjects tested. High values mean a less toxic substance, low ones a more toxic substance.

The test system of data set [1] is L1210. In words: Antitumor activity against mouse L1210 cells allografted in BDF1 mouse assessed as increase in life span at 100 mg/kg administered 8 times starting 24 hrs post challenge relative to control. Type of data set: functional. The following applies: L1210, 24 h. In a few lines:
(§1)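 L1210 leukemia cells, 10^6, inoculated ip; dosing started 24 h after inoculation, given daily as an aqueous solution at pH 8.0-8.4. Survival of treated versus control mice was read out as %ILS = (T/C − 1) × 100.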

Data set [2] can be described thus: Toxicity in Wistar rat administered as single dose. The format is organism-based. To be noted: in vivo.
The test system of data set [3] is L1210. The data set can be described thus: Antitumor activity against mouse L1210 cells allografted in BDF1 mouse assessed as increase in life span at 100 mg/kg administered 7 times starting 24 hrs post challenge relative to control. Type of data set: functional. To be noted: L1210, 24 h. A digest of the protocol:
as §1

The subject of data set [4] is L1210. The data set can be described thus: Antitumor activity against mouse L1210 cells allografted in BDF1 mouse assessed as increase in life span at 33 mg/kg administered 6 times starting 24 hrs post challenge relative to control. The format is functional. The following applies: L1210, 24 h. A digest of the protocol:
as §1

In data set [5] the test system is W256. The data set can be described thus: Antitumor activity against […] cells allografted in rat assessed as tumor growth inhibition at 18 mg/kg administered 13 times starting 7 days post challenge relative to control. The following applies: W256, 7 days, read-out: TGI.
Data set [6] deals with L1210. The data set can be described thus: Antitumor activity against mouse L1210 cells allografted in BDF1 mouse assessed as increase in life span at 100 mg/kg administered 6 times starting 24 hrs post challenge relative to control. Type of data set: functional. The following applies: L1210, 24 h. A digest of the protocol: as §1
The test system of data set [7] is W256. The data set can be described thus: Antitumor activity against […] cells allografted in rat assessed as tumor growth inhibition at 100 mg/kg administered 13 times starting 7 days post challenge relative to control. To be noted: W256, 7 days, read-out: TGI.
The test system of data set [8] is L1210. The data set can be described thus: Antitumor activity against mouse L1210 cells allografted in BDF1 mouse assessed as increase in life span at 50 mg/kg administered 6 times starting 24 hrs post challenge relative to control. Type of data set: functional. To be noted: L1210, 24 h. A digest of the protocol:
as §1

Data set [9] concerns L1210. In words: Antitumor activity against mouse L1210 cells allografted in BDF1 mouse assessed as increase in life span at 50 mg/kg administered 8 times starting 24 hrs post challenge relative to control. The format is functional. The following applies: L1210, 24 h. A digest of the protocol: as §1
The test system of data set [10] is W256. The data set can be described thus: Antitumor activity against […] cells allografted in rat assessed as tumor growth inhibition at 60 mg/kg administered 14 times starting 7 days post challenge relative to control. To be noted: W256, 7 days, read-out: TGI.
Data set [11] deals with L1210. The data set can be described thus: Antitumor activity against mouse L1210 cells allografted in BDF1 mouse assessed as increase in life span at 40 mg/kg administered 10 times starting 24 hrs post challenge relative to control. The format is functional. The following applies: L1210, 24 h. A digest of the protocol: as §1

As for `CN(Cc1cnc2nc(N)nc(N)c2n1)c1ccc(C(=O)NCC(=O)NC(CCC(=O)O)C(=O)O)cc1.O` (stereo not given), the ILS at 100 mg/kg in the data set on L1210 [1] is 0%. Further, the LD50 in [2] was determined as 830 mg/kg.

Take `CN(Cc1cnc2nc(N)nc(N)c2n1)c1ccc(C(=O)N[C@@H](Cc2ccccc2)C(=O)NC(CC(=O)O)C(=O)O)cc1.O` (stereo not given in full): the ILS at 100 mg/kg with L1210 [3] was found to be 0%. In [2], this compound came in with an LD50 of 1000 mg/kg.

On to `CN(Cc1cnc2nc(N)nc(N)c2n1)c1ccc(C(=O)N[C@@H](Cc2ccccc2)C(=O)NC(CCC(=O)O)C(=O)O)cc1.O` (stereo not given in full), for which the LD50 in data set [2] is 500 mg/kg.

As for `Nc1nc(N)c2nc(CNc3ccc(C(=O)NCC(=O)NC(CCC(=O)O)C(=O)O)cc3)cnc2n1.O` (stereo not given), the ILS at 33 mg/kg in the data set on L1210 [4] worked out at 14%. Also, the inhibition in vivo at 18 mg/kg in the data set with W256 [5] is 30%. Moreover, the LD50 in data set [2] was determined as 400 mg/kg.

As to `CN(CC(=O)NC(CCC(=O)O)C(=O)O)C(=O)c1ccc(N(C)Cc2cnc3nc(N)nc(N)c3n2)cc1.O` (stereo not given), the ILS at 100 mg/kg with L1210 [6] came out at 0%. The compound further showed an LD50 in data set [2] of 1000 mg/kg.

As for `CN(Cc1cnc2nc(N)nc(N)c2n1)c1ccc(C(=O)NCC(=O)NC(CC(=O)O)C(=O)O)cc1.O` (stereo not given), the ILS at 100 mg/kg in the data set on L1210 [1] was determined as 40%. The inhibition in vivo at 100 mg/kg in the data set on W256 [7] amounted to 41%. This compound returned an LD50 in [2] of 500 mg/kg.

With `CC(NC(=O)c1ccc(N(C)Cc2cnc3nc(N)nc(N)c3n2)cc1)C(=O)NC(CCC(=O)O)C(=O)O` (stereo not given), the ILS at 50 mg/kg in the data set with L1210 [8] came out at 19%. Besides, the LD50 in [2] is 500 mg/kg.

`CC(C)C[C@H](NC(=O)c1ccc(N(C)Cc2cnc3nc(N)nc(N)c3n2)cc1)C(=O)NC(CCC(=O)O)C(=O)O` (stereo not given in full) gave an LD50 in [2] of 500 mg/kg. In addition, the increase in lifespan (ILS) at 50 mg/kg in the data set on L1210 [9] is 0%.

`Nc1nc(N)c2nc(CNc3ccc(C(=O)NCC(=O)NC(CC(=O)O)C(=O)O)cc3)cnc2n1.O` (stereo not given): the inhibition in vivo at 60 mg/kg in the data set with W256 [10] came to 55%. The ILS at 40 mg/kg with L1210 [11] is 69%. This compound also showed an LD50 in data set [2] of 200 mg/kg.
